Measured values taken from ChEMBL document CHEMBL1134346, “Labeling and evaluation of N-[11C]methylated quinoline-2-carboxamides as potential radioligands for visualization of peripheral benzodiazepine receptors” (J Med Chem, 2001).

Assays:
[1] = species: Rattus norvegicus; assay: Tissue (plasma) distribution in Albino male CD rats after 5 minutes expressed as percent of injected dose per gram of organ.; type: ADME, organism-based; settings: in vivo
Summary of the method: (§1)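 Male albino CD rats (225-250 g) received the 11C-labelled radioligand in saline by tail-vein injection. Three rats per time point were decapitated under light ether anaesthesia at 5, 15, 30, 60 or 90 min. Blood was collected heparinized and plasma separated by centrifugation. The pituitary was dissected from the brain. Lung, liver (three-lobe pieces) and right deltoid muscle were sampled, washed in cold saline, gamma-counted and weighed. Results are %I.D./g.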

[2] = species: Rattus norvegicus; assay: Tissue (plasma) distribution in Albino male CD rats after 30 minutes expressed as percent of injected dose per gram of organ.; type: ADME, organism-based; settings: in vivo, 0.5 h; summary of the method: as §1
[3] = species: Rattus norvegicus; assay: Tissue (kidney) distribution in Albino male CD rats after 90 minutes expressed as percent of injected dose per gram of organ.; type: ADME, organism-based; settings: in vivo, 1.5 h
Summary of the method: (§2)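 Radioligand given in saline into tail vein of male albino CD rats (225-250 g); 100-200 µCi per animal, 1-2 Ci/µmol at injection depending on radioligand. Three rats per time point were decapitated under light ether anaesthesia. Blood, plasma, brain regions and washed organs were weighed and gamma-counted. Uptake is %I.D./g tissue, mean ± SD.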

[4] = biological target: Translocator protein (Rattus norvegicus) (UniProt P16257); assay: Tissue (liver) concentration of radioactivity at 30 min post-injection into Albino male CD rats after pretreatment with cold PK 11195.; type: functional, tissue-based
Summary of the method: (§3)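 Separate groups of five rats received tail-vein PK 11195 (1.4-1.6 mg; 5 mg/kg) in 30 µL DMSO:EtOH 1:1, or vehicle alone, immediately before iv radioligand (90-170 µCi in saline, 0.9-1 Ci/µmol). Rats were decapitated at 30 min and tissues gamma-counted; values are %I.D./g.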

[5] = species: Rattus norvegicus; assay: Tissue (testicle) distribution in Albino male CD rats after 15 minutes expressed as percent of injected dose per gram of organ.; type: ADME, organism-based; settings: in vivo, 0.25 h; summary of the method: as §1
[6] = species: Rattus norvegicus; assay: Tissue (pituitary) distribution in Albino male CD rats after 60 minutes expressed as percent of injected dose per gram of organ.; type: ADME, organism-based, Pituitary gland; settings: in vivo, 1 h; summary of the method: as §1
[7] = species: Rattus norvegicus; assay: Tissue (lung) distribution in Albino male CD rats after 5 minutes expressed as percent of injected dose per gram of organ.; type: ADME, organism-based; settings: in vivo; summary of the method: as §1
[8] = species: Rattus norvegicus; assay: Tissue (muscle) distribution in Albino male CD rats after 90 minutes expressed as percent of injected dose per gram of organ.; type: ADME, organism-based; settings: in vivo, 1.5 h; summary of the method: as §1
[9] = species: Rattus norvegicus; assay: Tissue (spleen) concentration of radioactivity at 30 min post-injection into Albino male CD rats with vehicle.; type: ADME, organism-based; settings: in vivo, 0.5 h
Summary of the method: (§4)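 Blocking study in male albino CD rats, five per group. Immediately before the 11C radioligand (in saline, i.v. tail vein), rats received 30 µL tail-vein PK 11195 (5 mg/kg; 1.4-1.6 mg) in DMSO:EtOH 1:1, or vehicle. Rats were decapitated at 30 min. Tissues were dissected, washed, gamma-counted and weighed as in the biodistribution study. Results are %I.D./g.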

[10] = species: Rattus norvegicus; assay: Tissue (liver) distribution in Albino male CD rats after 30 minutes expressed as percent of injected dose per gram of organ.; type: ADME, organism-based; settings: in vivo, 0.5 h; summary of the method: as §1
[11] = species: Rattus norvegicus; assay: Tissue (intestine) distribution in Albino male CD rats after 60 minutes expressed as percent of injected dose per gram of organ.; type: ADME, organism-based; settings: in vivo, 1 h; summary of the method: as §2
[12] = biological target: Translocator protein (Rattus norvegicus) (UniProt P16257); assay: Tissue (heart) concentration of radioactivity at 30 min post-injection into Albino male CD rats after pretreatment with cold PK 11195.; type: functional; summary of the method: as §3
[13] = species: Rattus norvegicus; assay: Tissue (adrenal gland) distribution in Albino male CD rats after 30 minutes expressed as percent of injected dose per gram of organ.; type: ADME, organism-based; settings: in vivo, 0.5 h; summary of the method: as §2
[14] = species: Rattus norvegicus; assay: Tissue (intestine) distribution in Albino male CD rats after 15 minutes expressed as percent of injected dose per gram of organ.; type: ADME, organism-based; settings: in vivo, 0.25 h; summary of the method: as §2
[15] = species: Rattus norvegicus; assay: Tissue (cortex) distribution in Albino male CD rats after 90 minutes expressed as percent of injected dose per gram of organ.; type: ADME, organism-based; settings: in vivo, 1.5 h; summary of the method: as §2
[16] = biological target: Translocator protein (Rattus norvegicus) (UniProt P16257); assay: Tissue (adrenal gland) concentration of radioactivity at 30 min post-injection into Albino male CD rats after pretreatment with cold PK 11195.; type: functional, tissue-based; summary of the method: as §3
[17] = species: Rattus norvegicus; assay: Tissue (liver) distribution in Albino male CD rats after 60 minutes expressed as percent of injected dose per gram of organ.; type: ADME, organism-based; settings: in vivo, 1 h; summary of the method: as §1
[18] = biological target: Translocator protein (Rattus norvegicus) (UniProt P16257); assay: Tissue (spleen) concentration of radioactivity at 30 min post-injection into Albino male CD rats after pretreatment with cold PK 11195.; type: functional, tissue-based; summary of the method: as §4
[19] = species: Rattus norvegicus; assay: Tissue (lung) distribution in Albino male CD rats after 60 minutes expressed as percent of injected dose per gram of organ.; type: ADME, organism-based; settings: in vivo, 1 h; summary of the method: as §1
[20] = species: Rattus norvegicus; assay: Tissue (cortex) distribution in Albino male CD rats after 5 minutes expressed as percent of injected dose per gram of organ.; type: ADME, organism-based; settings: in vivo; summary of the method: as §2
[21] = species: Rattus norvegicus; assay: Tissue (lung) concentration of radioactivity at 30 min post-injection into Albino male CD rats with vehicle.; type: ADME, organism-based; settings: in vivo, 0.5 h; summary of the method: as §4
[22] = biological target: Translocator protein (Rattus norvegicus) (UniProt P16257); assay: Tissue (pituitary) concentration of radioactivity at 30 min post-injection into Albino male CD rats after pretreatment with cold PK 11195.; type: functional, tissue-based; settings: Pituitary gland; summary of the method: as §4
[23] = species: Rattus norvegicus; assay: Tissue (muscle) distribution in Albino male CD rats after 5 minutes expressed as percent of injected dose per gram of organ.; type: ADME, organism-based; settings: in vivo; summary of the method: as §1
[24] = species: Rattus norvegicus; assay: Tissue (pituitary) distribution in Albino male CD rats after 30 minutes expressed as percent of injected dose per gram of organ.; type: ADME, organism-based, Pituitary gland; settings: in vivo, 0.5 h; summary of the method: as §1
[25] = species: Rattus norvegicus; assay: Tissue (cortex) distribution in Albino male CD rats after 60 minutes expressed as percent of injected dose per gram of organ.; type: ADME, organism-based; settings: in vivo, 1 h; summary of the method: as §2
[26] = species: Rattus norvegicus; assay: Tissue (liver) distribution in Albino male CD rats after 90 minutes expressed as percent of injected dose per gram of organ.; type: ADME, organism-based; settings: in vivo, 1.5 h; summary of the method: as §1
[27] = species: Rattus norvegicus; assay: Tissue (intestine) distribution in Albino male CD rats after 30 minutes expressed as percent of injected dose per gram of organ.; type: ADME, organism-based; settings: in vivo, 0.5 h; summary of the method: as §2
[28] = species: Rattus norvegicus; assay: Tissue (blood) distribution in Albino male CD rats after 90 minutes expressed as percent of injected dose per gram of organ.; type: ADME, organism-based; settings: in vivo, 1.5 h; summary of the method: as §2
[29] = species: Rattus norvegicus; assay: Tissue (intestine) distribution in Albino male CD rats after 90 minutes expressed as percent of injected dose per gram of organ.; type: ADME, organism-based; settings: in vivo, 1.5 h; summary of the method: as §2
[30] = species: Rattus norvegicus; assay: Tissue (lung) distribution in Albino male CD rats after 30 minutes expressed as percent of injected dose per gram of organ.; type: ADME, organism-based; settings: in vivo, 0.5 h; summary of the method: as §1
[31] = species: Rattus norvegicus; assay: Tissue (adrenal gland) distribution in Albino male CD rats after 15 minutes expressed as percent of injected dose per gram of organ.; type: ADME, organism-based; settings: in vivo, 0.25 h; summary of the method: as §2
[32] = species: Rattus norvegicus; assay: Tissue (muscle) distribution in Albino male CD rats after 60 minutes expressed as percent of injected dose per gram of organ.; type: ADME, organism-based; settings: in vivo, 1 h; summary of the method: as §1
[33] = species: Rattus norvegicus; assay: Tissue (kidney) distribution in Albino male CD rats after 60 minutes expressed as percent of injected dose per gram of organ.; type: ADME, organism-based; settings: in vivo, 1 h; summary of the method: as §2
[34] = biological target: Translocator protein (Rattus norvegicus) (UniProt P16257); assay: Tissue (blood) concentration of radioactivity at 30 min post-injection into Albino male CD rats after pretreatment with cold PK 11195.; type: functional, tissue-based; summary of the method: as §3
[35] = biological target: Translocator protein (Rattus norvegicus) (UniProt P16257); assay: Tissue (muscle) concentration of radioactivity at 30 min post-injection into Albino male CD rats after pretreatment with cold PK 11195.; type: functional; summary of the method: as §4
[36] = species: Rattus norvegicus; assay: Tissue (liver) concentration of radioactivity at 30 min post-injection into Albino male CD rats with vehicle.; type: ADME, organism-based; settings: in vivo, 0.5 h; summary of the method: as §3
[37] = species: Rattus norvegicus; assay: Tissue (testicle) distribution in Albino male CD rats after 30 minutes expressed as percent of injected dose per gram of organ.; type: ADME, organism-based; settings: in vivo, 0.5 h; summary of the method: as §1
[38] = species: Rattus norvegicus; assay: Tissue (muscle) concentration of radioactivity at 30 min post-injection into Albino male CD rats with vehicle.; type: ADME, organism-based; settings: in vivo, 0.5 h; summary of the method: as §4
[39] = species: Rattus norvegicus; assay: Tissue (spleen) distribution in Albino male CD rats after 30 minutes expressed as percent of injected dose per gram of organ.; type: ADME, organism-based; settings: in vivo, 0.5 h; summary of the method: as §1
[40] = species: Rattus norvegicus; assay: Tissue (plasma) distribution in Albino male CD rats after 15 minutes expressed as percent of injected dose per gram of organ.; type: ADME, organism-based; settings: in vivo, 0.25 h; summary of the method: as §1

Sequence of Translocator protein (Rattus norvegicus) (P16257 whole entry, looked up): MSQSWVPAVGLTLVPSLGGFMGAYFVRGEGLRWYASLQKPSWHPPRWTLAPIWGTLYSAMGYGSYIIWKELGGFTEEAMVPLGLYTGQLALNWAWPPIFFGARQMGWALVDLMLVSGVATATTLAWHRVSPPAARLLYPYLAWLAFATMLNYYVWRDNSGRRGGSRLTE

| I.D./g [1] | I.D./g [2] | I.D./g [3] | I.D./g [4] | I.D./g [5] | I.D./g [6] | I.D./g [7] | I.D./g [8] | I.D./g [9] | I.D./g [10] | I.D./g [11] | I.D./g [12] | I.D./g [13] | I.D./g [14] | I.D./g [15] | I.D./g [16] | I.D./g [17] | I.D./g [18] | I.D./g [19] | I.D./g [20] | other results | SMILES |
| --- | --- | --- | --- | --- | --- | --- | --- | --- | --- | --- | --- | --- | --- | --- | --- | --- | --- | --- | --- | --- | --- |
| 0.16% | 0.06% | 1.34% | < 0.16% | 0.12% | 0.36% | 4% | 0.21% | 0.26% | 0.43% | 0.62% | < 0.04% | 2.99% | 0.78% | 0.05% | < 0.17% | 0.41% | < 0.02% | 1.48% | 0.25% | I.D./g [21]: 0.35%; I.D./g [22]: > 0.09%; I.D./g [23]: 0.19%; I.D./g [24]: 0.3%; I.D./g [25]: 0.06%; I.D./g [26]: 0.4%; I.D./g [27]: 0.55%; I.D./g [28]: 0.04%; I.D./g [29]: 0.68%; I.D./g [30]: 2%; I.D./g [31]: 2.29%; I.D./g [32]: 0.14%; I.D./g [33]: 1.14%; I.D./g [34]: > 0.02%; I.D./g [35]: > 0.02%; I.D./g [36]: 0.08%; I.D./g [37]: 0.13%; I.D./g [38]: 0.03%; I.D./g [39]: 1.46%; I.D./g [40]: 0.09% | Cc1c(C(=O)N(C)Cc2ccccc2)nc2ccccc2c1-c1ccccc1 |
| 0.12% | 0.03% | 0.73% | < 0.56% | 0.05% | 0.25% | 3.09% | 0.12% | 0.56% | 0.55% | 0.4% | < 0.13% | 2.54% | 0.32% | 0.03% | > 0.94% | 0.32% | < 0.11% | 1.33% | 0.12% | I.D./g [21]: 0.91%; I.D./g [22]: < 0.07%; I.D./g [23]: 0.11%; I.D./g [24]: 0.24%; I.D./g [25]: 0.04%; I.D./g [26]: 0.27%; I.D./g [27]: 0.4%; I.D./g [28]: 0.03%; I.D./g [29]: 0.37%; I.D./g [30]: 2.34%; I.D./g [31]: 1.38%; I.D./g [32]: 0.12%; I.D./g [33]: 0.78%; I.D./g [34]: < 0.06%; I.D./g [35]: > 0.07%; I.D./g [36]: 0.3%; I.D./g [37]: 0.08%; I.D./g [38]: 0.09%; I.D./g [39]: 1.25%; I.D./g [40]: 0.05% | CCC(C)N(C)C(=O)c1nc2ccccc2c(-c2ccccc2)c1C (stereo not given) |
